Results from article PMC12533025 (Scientific Reports, 2025).
One block for each molecule: values may come before it.

Experiments:
male Wistar mice = test: Warm-water tail-flick test; assay type: in vivo; details: for acute antinociceptive agonist effect, tail flick assay: up to 30 mg/kg dose; for percentage of maximum possible effect (% MPE), tail flick assay: compared with the KOP agonist Nalbuphine
KOP [1] = biological target: T1, KOP (Mus musculus, UniProt P33534); test: Radioligand competitive binding assay, KOP; details: KOP versus MOP binding
prolactin = test: Prolactin ELISA assay; assay type: in vivo, mice; details: rat prolactin ELISA test; relative to normal level
Method in brief: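 After dosing, blood is drawn by retro-orbital sinus bleed from isoflurane-anaesthetised mice and spun at 1000 g, 4 °C, 10 min. Plasma is diluted 1:20 and prolactin is measured by […] prolactin sandwich ELISA per kit protocol. Values are in ng/mL. Groups are compared with control by one-way ANOVA and Dunnett post-hoc test (p < 0.05).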

MOP [2] = biological target: T2, MOP (Mus musculus, UniProt P42866); test: [35S]-GTPγS stimulated binding functional assay, MOP; assay type: biochemical
Method in brief: (§1)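 Membranes come from CHO cells expressing cloned mouse opioid receptors. Membrane protein (10 µg) is incubated with test compound (5µM), […] and 0.1nM [35S]-GTPγS in 50mM Tris, 3mM MgCl2, 0.2mM EDTA, pH 7.7, for 2 h at room temperature. Non-specific binding is defined with 20µM unlabelled GTPγS. Full-agonist references at 5µM are DAMGO (MOP) and salvinorin A (KOP).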

MOP [3] = biological target: T2, MOP; test: Radioligand competitive binding assay, MOP; details: MOP over KOP
KOP [4] = biological target: T1, KOP; test: [35S]-GTPγS stimulated binding functional assay, KOP; assay type: biochemical; details: for agonism in the [35S]-GTPγS functional assay: KOP and MOP functional assay
Method in brief: as §1

[5] = clinical trials; cited from earlier work
[6] = cited from earlier work
KOP [7] = details: [35S]GTP-γ-S assay; cited from earlier work

SMILES: CC(C)[C@H](CN1CCc2ccccc2C1)NC(=O)Cc1c[nH]c2ccccc12 [(R)-10c, (R)-N-(1-(3,4-dihydroisoquinolin-2(1H)-yl)-3-methylbutan-2-yl)-2-(1H-indol-3-yl)acetamide]
acute antinociceptive agonist effect, tail flick assay (male Wistar mice): failed to show any significant agonist effect

KOP selectivity (KOP [1]): most selective
SMILES: CC(C)Cc1ccc([C@@H](C)C(=O)NC(CN2CCc3ccccc3C2)C(C)C)cc1 (stereo partly drawn) [(R)-10d]
blood prolactin levels (prolactin): double | percentage of maximum possible effect (% MPE), tail flick assay (male Wistar mice): comparable to that of the KOP agonist Nalbuphine

SMILES: Cc1c(CC(=O)N[C@@H](CN2CCc3ccccc3C2)C(C)C)cccc1[N+](=O)[O-] [(R)-10m, (R)-N-(1-(3,4-dihydroisoquinolin-2(1H)-yl)-3-methylbutan-2-yl)-2-(2-methyl-3-nitrophenyl)acetamide]
EC50 (MOP [2]): 94.5 nM | IC50 (MOP [2]): 94.5 nM | MOP selectivity (MOP [3]): 23 fold | blood prolactin levels (prolactin): double | latency in the tail-flick animal model (male Wistar mice; compared with positive control Nalbuphine): comparable latency to the positive control, Nalbuphine | percentage of maximum possible effect (% MPE), tail flick assay (male Wistar mice): comparable to that of the KOP agonist Nalbuphine | EC50 (KOP [4]): 666 nM

SMILES: CC(C)[C@@H](CN1CCc2ccccc2C1)NC(=O)c1cccc(-c2cccc(O)c2)c1 [(S)-10h, (S)-N-(1-(3,4-dihydroisoquinolin-2(1H)-yl)-3-methylbutan-2-yl)-3′-hydroxy-[1,1′-biphenyl]-3-carboxamide]
acute antinociceptive agonist effect, tail flick assay (male Wistar mice): failed to show any significant agonist effect | functional character at KOP/MOP (KOP [4]; KOP and MOP): non-selective KOP/MOP antagonist | agonism in the [35S]-GTPγS functional assay (KOP [4]): failed to produce any agonism

agonism in the [35S]-GTPγS functional assay (KOP [4]): failed to produce any agonism
SMILES: CC(C)[C@@H](CN1CCc2ccccc2C1)NC(=O)c1cccc(-c2cccc(C#N)c2)c1 [(S)-10i, (S)-3′-cyano-N-(1-(3,4-dihydroisoquinolin-2(1H)-yl)-3-methylbutan-2-yl)-[1,1′-biphenyl]-3-carboxamide]
acute antinociceptive agonist effect, tail flick assay (male Wistar mice): failed to show any significant agonist effect

SMILES: CC(C)[C@@H](CN1CCc2ccccc2C1)NC(=O)c1cccc(-c2cccnc2)c1 [(S)-10j, (S)-N-(1-(3,4-dihydroisoquinolin-2(1H)-yl)-3-methylbutan-2-yl)-3-(pyridin-3-yl)benzamide]
blood prolactin levels (prolactin): double | percentage of maximum possible effect (% MPE), tail flick assay (male Wistar mice): comparable to that of the KOP agonist Nalbuphine

SMILES: Cc1cc(C)cc([C@@H]2CCCN2Cc2ccc(Oc3ccc(C(N)=O)cc3F)cc2)c1 [Aticaprant]
adverse effects (NSVT) [5]: devoid of the NSVT effect

SMILES: CC(C)[C@@H](CN1CC[C@@](C)(c2cccc(O)c2)[C@@H](C)C1)NC(=O)[C@H]1Cc2ccc(O)cc2CN1 [JDTic]
blood–brain barrier penetration [6]: low blood–brain barrier penetration | Ki (KOP [7]): 6 pM | µ/ĸ ratio (KOP [7]): 570 | δ/ĸ ratio (KOP [7]): > 16600 | adverse effects (NSVT) [5]: non-sustained ventricular tachycardia (NSVT)
